Reference: PubChem BioAssay
Active and inactive are the calls of the source.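 How the source made its calls, unless noted: active means viability at or under a set limit in both replicates, limit being median viability minus 3 SD (cut at about 48% in these data, passing the limit was not always enough); inconclusive means at or under the limit in just one replicate; inactive means at or above the limit in both replicates.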

What was measured:
[1] = SK-BR-3 cell growth inhibitors, pilot screen, 24 h, human (AID 572;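 active means viability at or below 10% of carrier control in both of two separate runs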;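 further: compound exposure lasted between 18 and 24 h rather than exactly 24 h; 100% = carrier-treated control wells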); conditions: SK-BR-3 viability, CellTiter-Glo luminescence, at 10 µM, stronger effect = lower value
[2] = HUVEC growth inhibition – cell-based, human, primary screen (AID 575;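 active means viability at or below 30% in both replicate assays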;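 further: 100% = median of untreated cell wells with 0.1% DMSO on each plate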); conditions: HUVEC proliferation, CellTiter-Glo luminescence, 72 h; at 10 µM; stronger effect = lower value
Summary of the method: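 Test system – primary HUVEC, no more than 12 passages · Dosing – one dose, 10 µM final, 0.1% DMSO · Times – 72 h treatment at 37 °C · Measured by – ATP-based CellTiter-Glo luminescent read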

[3] = growth inhibitors of H69AR lung tumor, primary screen, human, duplicate replicates (AID 580); conditions: H69AR lung tumor cells viability, ATP luminescence, 72 h; at 10 µM; stronger effect = lower value;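 further: 100% = mean luminescence of untreated wells and 0% = no signal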
[4] = reversal of MRP1-mediated doxorubicin resistance, pilot screen, H69AR cells, doxorubicin co-treatment (AID 601;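 active means viability loss from added drug above about 55%, and viability with drug at most 40%, in both replicates, limit read from the data, passing the limit was not always enough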); conditions: CellTiter-Glo, 72 h, at 10 µM; for differential viability (reversal): stronger effect = higher value
[5] = 384-well plate pilot, post-Golgi transport modulator project, inhibition of yeast transport mutant growth (AID 636; in the data active means inhibition above about 31%); conditions: absorbance 615 nm, about 18 h, stronger effect = higher value
[6] = growth suppression of yeast trafficking mutant, preliminary HTS, modulators of trafficking downstream of Golgi apparatus project, 1536-format plate, OD 615 nm (AID 637; in the data active means inhibition above about 30%); conditions: yeast transport mutant growth, absorbance 615 nm, 18 h; stronger effect = higher value
[7] = H69AR cells + 2 uM doxorubicin, measured here: viability with 2 uM doxorubicin, stronger effect = lower value
[8] = H69AR cells, compound alone cytotoxicity

Row | Compound | viability [1] | viability [2] | viability [3] | differential viability (reversal) ([4]; H69AR cells + 2 uM doxorubicin) | viability [4, 7] [%] | viability [4, 8] [%] | inhibition [5] | inhibition [6]
1 | COC(=O)c1cccc(Nc2cc(C)nc(-c3ccccc3O)n2)c1 | 69% (inactive) | 62.3% (inactive) | 64.4% (inactive) | -6.26% (inactive) | 70.7 | 64.4 | 0% (inactive) | 2.18% (inactive)
2 | Cc1cc(=O)c2n(Cc3ccccc3Cl)nc[n+]2[nH]1 | 115% (inactive) | 100% (inactive) | 97.1% (inactive) | 8.77% (inactive) | 88.3 | 97.1 | -4.4% (inactive) | 0% (inactive)
3 | COc1ccc(NC(=O)N2CCC(c3nc(-c4cccs4)no3)CC2)cc1 | 121% (inactive) | 98.3% (inactive) | 95.6% (inactive) | 15.4% (inactive) | 80.2 | 95.6 | -2.4% (inactive) | 0.73% (inactive)
4 | Cn1cnc2c1c(=O)[nH]c(=O)n2C | 108% (inactive) | 85.7% (inactive) | 96.1% (inactive) | -0.7% (inactive) | 96.8 | 96.1 | -0.91% (inactive) | 6.33% (inactive)
5 | Cc1cc(Nc2ccccc2)n(-c2ccccc2)n1 | 123% (inactive) | 94.3% (inactive) | 101% (inactive) | 5.72% (inactive) | 95.6 | 101 | -1.1% (inactive) | -6.61% (inactive)
6 | N#CC1=C(N)N2C(=C(C#N)C13CCCCC3)SC1CCCCC12O (stereo unspecified) | 72% (inactive) | 88.2% (inactive) | 76.1% (inactive) | 6.71% (inactive) | 69.4 | 76.1 | -3.01% (inactive) | 8.91% (inactive)
7 | CCc1ccccc1OCCCCN1CCCC1 | 124% (inactive) | 82% (inactive) | 89.1% (inactive) | 10.8% (inactive) | 78.2 | 89.1 | -5.06% (inactive) | -1.97% (inactive)
